Source: ChEMBL document CHEMBL2424598, “Identification and optimization of pteridinone Toll-like receptor 7 (TLR7) agonists for the oral treatment of viral hepatitis” (J Med Chem, 2013)
The source made the active and inactive calls. The rule behind the calls is not given here.

Key:
Cynomolgus monkey [1] = experiment: Agonist activity at […] in po dosed cynomolgus monkey assessed as increase of serum IFNalpha level after 1 to 24 hrs by ELISA; assay type: functional, organism-based; details: Macaca fascicularis
How it was run: (§1)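 Healthy male cynomolgus monkeys, n = 3 per group, dosed either by 30 min iv infusion or orally. Serum was sampled predose and at 1, 2, 4, 8, 12 and 24 h postdose. IFN-α was measured by species-specific ELISA (limit of detection 130 pg/mL) and reported as mean peak serum level ± SD.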

Cynomolgus monkey [2] = experiment: Agonist activity at […] in cynomolgus monkey assessed as increase of serum IFNalpha level at 1 mg/kg, po after 1 to 24 hrs by ELISA; assay type: functional, Macaca fascicularis; how it was run: as §1
Cynomolgus monkey [3] = experiment: Agonist activity at […] in cynomolgus monkey assessed as increase of serum IFNalpha level at 0.1 mg/kg, po after 1 to 24 hrs by ELISA; assay type: functional, Macaca fascicularis; how it was run: as §1
[4] = Cmax in cynomolgus monkey at 1 mg/kg, po; assay type: ADME, organism-based, Macaca fascicularis; set-up: dose 1 mg/kg, route oral; details: in vivo
How it was run: (§2)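 Male cynomolgus monkeys, n = 3 per group, received a 30 min iv infusion or an oral dose. Compound was measured in serum (limit of quantitation 0.04 ng/mL), and Cmax is reported as the group mean.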

[5] = Cmax in cynomolgus monkey at 2 mg/kg, po; assay type: ADME, organism-based, Macaca fascicularis; set-up: dose 2 mg/kg, route oral; details: in vivo; how it was run: as §2
[6] = Cmax in cynomolgus monkey at 0.3 mg/kg, po; assay type: ADME, organism-based, Macaca fascicularis; set-up: dose 0.3 mg/kg, route oral; details: in vivo; how it was run: as §2
[7] = Cmax in cynomolgus monkey at 0.1 mg/kg, iv; assay type: ADME, organism-based, Macaca fascicularis; set-up: dose 0.1 mg/kg, route intravenous; details: in vivo; how it was run: as §2
[8] = Oral bioavailability in cynomolgus monkey at 0.3 mg/kg; assay type: ADME, organism-based, Macaca fascicularis; details: in vivo
How it was run: (§3)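 Healthy male cynomolgus monkeys, n = 3, received a 30 min iv infusion at 0.1 mg/kg or an oral dose at 0.3 mg/kg. The oral formulation was water at pH 3.1 (HCl). Plasma PK parameters (CL, Vss, F) are reported as mean ± SD.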

[9] = Volume of distribution at steady state in cynomolgus monkey at 0.1 mg/kg, iv and 0.3 mg/kg, po; assay type: ADME, organism-based, Macaca fascicularis; details: in vivo, read-out: Vdss; how it was run: as §3
[10] = Half life in dog liver microsomes; assay type: ADME, Canis lupus familiaris, Microsome
[11] = Half life in monkey liver microsomes; assay type: ADME, Macaca mulatta, Microsome; details: rhesus monkey
[12] = Half life in rat liver microsomes; assay type: ADME, Microsome
Toll-like receptor 8 = biological target: T1, Toll-like receptor 8 (Homo sapiens, UniProt Q9NR97); experiment: Agonist activity at human TLR8 expressed in HEK293 cells by reporter based assay; assay type: cell-based
T1 sequence (Q9NR97 whole entry): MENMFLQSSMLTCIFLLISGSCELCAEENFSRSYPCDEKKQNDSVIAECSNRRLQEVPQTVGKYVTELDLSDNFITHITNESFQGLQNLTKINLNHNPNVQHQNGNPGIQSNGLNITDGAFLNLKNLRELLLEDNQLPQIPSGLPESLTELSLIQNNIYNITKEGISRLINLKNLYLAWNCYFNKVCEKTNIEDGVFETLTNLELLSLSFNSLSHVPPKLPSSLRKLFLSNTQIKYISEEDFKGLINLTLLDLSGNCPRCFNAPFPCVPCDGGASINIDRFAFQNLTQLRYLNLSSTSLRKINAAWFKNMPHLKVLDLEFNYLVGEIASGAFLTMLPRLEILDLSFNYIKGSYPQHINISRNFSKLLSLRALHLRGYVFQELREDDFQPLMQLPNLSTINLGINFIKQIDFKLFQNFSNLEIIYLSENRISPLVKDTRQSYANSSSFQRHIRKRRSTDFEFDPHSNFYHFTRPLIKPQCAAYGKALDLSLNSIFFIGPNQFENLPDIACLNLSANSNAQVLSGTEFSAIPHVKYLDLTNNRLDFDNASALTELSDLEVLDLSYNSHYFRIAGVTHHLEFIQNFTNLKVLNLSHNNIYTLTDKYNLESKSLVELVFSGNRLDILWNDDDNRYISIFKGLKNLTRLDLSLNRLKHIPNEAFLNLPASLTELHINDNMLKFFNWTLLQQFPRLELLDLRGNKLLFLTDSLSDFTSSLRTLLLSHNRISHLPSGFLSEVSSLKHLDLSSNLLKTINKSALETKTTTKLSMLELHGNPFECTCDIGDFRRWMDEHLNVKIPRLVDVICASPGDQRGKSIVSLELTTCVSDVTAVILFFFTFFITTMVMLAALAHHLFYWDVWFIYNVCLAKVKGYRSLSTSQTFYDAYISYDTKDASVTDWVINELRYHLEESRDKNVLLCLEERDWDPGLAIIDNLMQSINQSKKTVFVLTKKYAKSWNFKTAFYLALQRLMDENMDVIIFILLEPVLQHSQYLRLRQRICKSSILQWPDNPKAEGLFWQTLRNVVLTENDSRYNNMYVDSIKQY
How it was run: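 HEK293 reporter cell lines, each expressing a single human TLR, with compound titrated up to 100 μM. EC50 taken for TLR7 and TLR8 activation.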

Homo sapiens = organism: Homo sapiens; experiment: Selectivity ratio of MEC for TLR8-mediated TNFalpha production in human PBMC to MEC for TLR7-mediated IFNalpha production in human PBMC
How it was run: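 Cryopreserved human PBMCs came from leukapheresis of a single healthy donor selected as a consistent responder. Cells were incubated with compound for 24 h over an eight-point concentration range, and cytokine release was measured. MEC is the lowest concentration giving cytokine levels at least 3-fold above untreated cultures, determined per cytokine.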

Cynomolgus monkey [13] = experiment: Agonist activity at […] in cynomolgus monkey assessed as increase of serum TNFalpha level at 2 mg/kg after 1 to 24 hrs by ELISA
Cynomolgus monkey [14] = experiment: Agonist activity at […] in cynomolgus monkey assessed as increase of serum TNFalpha level at 0.3 to 1 mg/kg after 1 to 24 hrs by ELISA; details: Macaca fascicularis

Cmax [4]: 20.7 ng/mL
Cmax [5]: 66.4 ng/mL
Cmax [6]: 4.6 ng/mL
Cmax [7]: 128 ng/mL
bioavailability [8]: 1.1%
Vd [9]: 4.1 L/kg
half-life [10]: 58.6 min
half-life [11]: 5.9 min
half-life [12]: 5.4 min
EC50 (Toll-like receptor 8): 9 µM
Ratio (Homo sapiens): 100
Structure (SMILES): CCCCOc1nc(N)c2c(n1)N(Cc1cccc(CN3CCCC3)c1)CC(=O)N2 [VESATOLIMOD]
Activity (Cynomolgus monkey [1]): Dose-dependent effect
Activity (Cynomolgus monkey [2]): 22367 pg/mL
Activity (Cynomolgus monkey [3]): 140 pg/mL
Activity (Cynomolgus monkey [13]): 578 pg/mL
Activity (Cynomolgus monkey [14]): inactive
